Only some compounds are listed: those with a hit (about 4% of all), similar ones and a draw of the others.
ABHD5 PLIN5 PPI = ABHD5-PLIN5 protein interaction inhibition; Q00G26+Q8WTS1; Split G. princeps luciferase complementation, luminescence, 4 h; inhibition, % at 4 µM; 0.78% of 360,000 active;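 active means inhibition above the mean inhibition across every tested compound plus 3 SD, cut at about 22% in these data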
UPR CHOP act = apoptotic UPR (CHOP) activation. CHO-CHOP luciferase reporter, luminescence; percent of tunicamycin response over DMSO baseline. activation, % at 10 µM. 0.34% of 330,000 active;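 active means at 10 µM dose, activation of 40% or more, normalized to positive control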
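Test system: CHO-CHOP cells, stable luciferase reporter of PERK-eIF2a-CHOP signalling | Quantity: 500 CHO-CHOP cells per well | Buffer or medium: F12 plus 10% serum | Compound dosing: 10 µM single point, 0.5% DMSO | Schedule: 6 h compound treatment, 37 °C | Signal: Luciferase luminescence | Control set: Tunicamycin high control, DMSO low control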
UPR XBP1 act = activators of adaptive arm of unfolded protein response (XBP1) | CHO-XBP1 luciferase reporter, IRE1-XBP1 UPR activation, luminescence; percent of tunicamycin response, DMSO as zero | activation, % at 20 µM | 0.33% of 330,000 active | AID 463104;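 active means versus positive control, 20 µM dose yields 30% or more activation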
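Material: CHO cell line with stable XBP1 luciferase reporter; buffer or medium: F12 medium containing 10% fetal bovine serum; compound: single point, 20 µM final compound, 1% DMSO; incubation: 6 h treatment, 37 °C; measured by: glow luminescence from Steady-Glo reagent; evaluation: activation, % of tunicamycin; control set: tunicamycin high, DMSO low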
Mdm2-MdmX inh = human Mdm2/MdmX binding inhibition; O15151+Q00987; SaOS-2 split-luciferase Mdm2/MdmX complementation, luminescence; inhibition, % at 8 µM; 3% of 330,000 active;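 active means inhibition of at least 50% at 8 µM in the primary screen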
Exocytosis inh = blocks lytic granule exocytosis. 0.66% of 360,000 active. AID 651702. TALL-104 LAMP-1 surface exposure, flow cytometry; cells stimulated with thapsigargin and PMA. inhibition, % at 10 µM;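 active means inhibition above about 55%, limit read from the data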
Mdm2 MdmX conf = confirmation of human Mdm2/MdmX interaction inhibitors. shares compounds with Mdm2-MdmX inh. Mdm2-MdmX binding, luminescent assay. inhibition, % at 8 µM. 55% of 10,000 active; in the data active means inhibition above about 40%
FLuc counter = inhibits full-length luciferase, flagging false Mdm2/MdmX hits | SaOS-2 full-length luciferase counterscreen, luminescence | inhibition, % at 8 µM | 77% of 6,200 active | shares compounds with Mdm2-MdmX inh;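 active means mean inhibition at 8 µM reaching about 37%, which flags the compound as non-specific, limit read from the data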;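 further: p53-null SaOS-2 cells with luciferase driven by a doxycycline-inducible promoter; compound on cells about two nights before reading with doxycycline added after day one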
Large screens that a line does not name were inactive (follow-up assays come after a bar, where shown).

CCNc1ccc(S(=O)(=O)NCCN(C)C)cc1[N+](=O)[O-]	none
O=C(NC(CSCc1ccccc1)C(=O)N/N=C/c1ccc(O)cc1O)c1ccc([N+](=O)[O-])cc1 (configuration not stated)	Mdm2-MdmX inh 65 | Mdm2 MdmX conf 74 | FLuc counter inactive
COc1cc2c(cc1NC(=O)c1cccc([N+](=O)[O-])c1)oc1ccccc12	Mdm2-MdmX inh 71 | Mdm2 MdmX conf inactive
c1ccc(N=NN2CCOCC2)cc1	none (no result: UPR CHOP act, UPR XBP1 act, Mdm2-MdmX inh)
O=C(/C=C/c1cccs1)N1CCC2(CC1)Oc1ccc(Cl)cc1C(=O)C21CC(c2cccnc2)=NO1 (configuration not stated)	Mdm2-MdmX inh 67 | Mdm2 MdmX conf inactive
COC(=O)C1CCN(C(=O)CN2C(=O)NC(CCc3ccccc3)C2=O)CC1 (configuration not stated)	none
COc1ccc(NC(=O)COC(=O)c2cccc(S(=O)(=O)N3CCCCC3)c2)c(OC)c1	none
COc1cccc(OC)c1C(=O)O/N=C(\N)c1ccncc1	none
CC(/C=C/c1ccco1)=N/NC(=O)CNc1ccccc1C	none
COc1cc(C(=S)N2CCN(c3cccc(Cl)c3)CC2)ccc1O	Mdm2-MdmX inh 54.7 | Mdm2 MdmX conf 54.8 | FLuc counter 50.7
O=C(Cn1cnc2c(nnn2-c2cccc(F)c2)c1=O)Nc1ccc2c(c1)OCCO2	Mdm2-MdmX inh 52.1 | Mdm2 MdmX conf inactive
CC(=O)Nc1ncnc2c1c(-c1ccc(Cl)cc1)nn2C(C)(C)C	Mdm2-MdmX inh 73 | Mdm2 MdmX conf inactive | FLuc counter 55
Cc1ccc(S(=O)(=O)Nc2ccc(C(=O)NCc3cccnc3)cc2)cc1	none
CN(c1ccc(F)cc1)S(=O)(=O)c1ccc(Cl)c(C(=O)Nc2ccncc2)c1	Mdm2-MdmX inh 52 | Mdm2 MdmX conf inactive
CCN(CC)CCN1c2ccccc2Sc2ccc3ccccc3c21	Mdm2-MdmX inh 56 | Mdm2 MdmX conf inactive | FLuc counter 75
CC(C)(C)c1ccc(OCC(=O)NNC(=O)Nc2ccccc2)cc1	none
CC1=C(C(=O)Nc2ccccc2)C(c2ccco2)C(C#N)=C(SCC(=O)Nc2cccc(C)c2C)N1 (configuration not stated)	Mdm2-MdmX inh 69.2 | Mdm2 MdmX conf 42.4 | FLuc counter 79.3
COc1ccccc1N1CCN(C(=O)c2ccc(-c3ccc(Cl)cc3)o2)CC1	Mdm2-MdmX inh 56.5 | Mdm2 MdmX conf 55.6 | FLuc counter 59.2
COc1ccc(S(=O)(=O)N(Cc2ccccc2)Cc2nc3ccccc3c(=O)[nH]2)cc1	none
CSc1ccc(NC(=O)NCCCN2CCC(Cc3ccccc3)CC2)cc1	Mdm2-MdmX inh 61 | Mdm2 MdmX conf inactive
CCOc1ccc(N(CC(=O)Nc2ccccc2C)S(=O)(=O)c2c(C)noc2C)cc1	Mdm2-MdmX inh 56 | Mdm2 MdmX conf 57 | FLuc counter 57
O=C(Nc1ccccn1)c1cc2ccccc2o1	none
O=C1C(Cl)=C(N2CCCCCC2)C(=O)N1c1ccccc1Cl	none
O=C(c1ccc2c3n(nc2c1)-c1ccc(Cl)cc1CO3)N1CCCCC1	none
CC(=O)O[C@H]1C[C@@]2(O)[C@@H](OC(=O)c3ccccc3)C3[C@@](C)([C@@H](O)C[C@H]4OC[C@@]34OC(C)=O)[C@@H](O)[C@H](OC(C)=O)C(=C1C)C2(C)C (some centres not stated)	none
COc1ccc(C(=O)N2C(=O)c3ccc(N)cc3C2=O)cc1	none
CC(=O)n1cc(Nc2ccccc2C(=O)O)c2ccccc21	none
CCN(CC(=O)NCc1ccc(Cl)cc1)C(=O)CNS(=O)(=O)c1ccc(NC(C)=O)cc1	none
CCCc1cc(C(=O)N/N=C/c2ccc(CC)s2)c2ccccc2n1	Mdm2-MdmX inh 63 | Mdm2 MdmX conf 65 | FLuc counter 40
COc1ccc(-n2ncc3c(NCc4ccc5c(c4)OCO5)ncnc32)cc1	Mdm2-MdmX inh 59 | Mdm2 MdmX conf inactive
S=C(Nc1ccc(Cl)c(Cl)c1)NC1CCN(Cc2ccccc2)CC1	Mdm2-MdmX inh 97 | Mdm2 MdmX conf 52 | FLuc counter inactive

Screening data: PubChem, several laboratories
